Assay results collected from several papers.
Sialidase-3: Sialidase-3 (Homo sapiens, UniProt Q9UQ49)
ENO1: ENO1 (Candida albicans, UniProt P30575)
Prolyl endopeptidase: Prolyl endopeptidase (Mus musculus, UniProt Q9QUR6)
Oprm1: Mu-type opioid receptor (Oprm1, Rattus norvegicus, UniProt P33535)

CCCCNC(=O)N[C@H]1[C@H]([C@H](O)[C@H](O)CO)OC(C(=O)O)=C[C@@H]1O  IC50 (Sialidase-3; enzyme activity; inhibitor): > 500 µM
O=Nc1c(O)[nH]c(=O)[nH]c1=O  IC50 (ENO1; enzyme activity; inhibitor; absorbance): > 50 µM
COc1c2c(cc3c1-c1c(cc4c(c1OC)OCO4)C[C@H](C)[C@H](C)C3)OCO2  IC50 (Prolyl endopeptidase; enzyme activity; inhibitor; fluorescence): > 100 µM
COc1cc2c(cc1OC)CN(CCc1ccc(NC(=O)c3cccc4c(=O)c5cccc(OC)c5[nH]c34)cc1)CC2  Ki (D(4) dopamine receptor (DRD4, Homo sapiens, UniProt P21917); cell-free assay): > 10 µM
C=CCc1ccc(O)c(-c2cc(CC=C)ccc2O)c1  IC50 (Prolyl endopeptidase; enzyme activity; inhibitor; fluorescence): > 100 µM
CN1C(=O)CN=C(c2ccccc2F)c2cc([N+](=O)[O-])ccc21  IC50 (Aldo-keto reductase family 1 member C2 (AKR1C2, Homo sapiens, UniProt P52895); enzyme activity; inhibitor): 1.6 µM
C/C=C1/CN2CC[C@]34C(=C(C(=O)OC)[C@H]1C[C@H]23)Nc1ccc(Br)cc14  Ki (Oprm1; ligand displacement; radioligand; cell membranes): 0.658 µM
O=C1CCCN1CP(=O)(O)O  IC50 (ENO1; enzyme activity; inhibitor; absorbance): > 50 µM
CC(C)(C)CC(=O)N[C@H]1[C@H]([C@H](O)[C@H](O)CO)OC(C(=O)O)=C[C@@H]1O  IC50 (Sialidase-3; enzyme activity; inhibitor): > 500 µM
C/C=C1/CN2CC[C@]34C(=C(C(=O)OC)[C@H]1C[C@H]23)Nc1ccc(I)cc14  Ki (Oprm1; ligand displacement; radioligand; cell membranes): 0.388 µM
